According to ChEMBL document CHEMBL1141802, “Sesquiterpenoid metabolites with antiplasmodial activity from a Caribbean gorgonian coral, Eunicea sp” (J Nat Prod, 2005):
≈ marks a conversion by molar mass, not a printed value. Calls of active or inactive are those of the source. The calls are words filed in the database; no cut-off is given here.

Tests used:
[1] = test system: Mycobacterium tuberculosis; test: Antimicrobial activity against Mycobacterium tuberculosis H37Rv at 6.25 ug/mL; format: functional, organism-based
[2] = test system: Plasmodium falciparum; test: Antimalarial activity against chloroquine-resistant Plasmodium falciparum W2 by Picogreen dye fluorimetry; format: functional, organism-based
Method in brief: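 Fluorometric growth-inhibition assay on chloroquine-resistant W2 strain, detecting parasite DNA by PicoGreen intercalation. Result expressed as IC50 in μg/mL.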

[3] = test system: M-phase inducer phosphatase (Cdc25); test: Inhibition of Cdc25
[4] = target: Cyclin-dependent kinase 1/cyclin B1 (Homo sapiens) (UniProt P06493+P14635); test: Inhibition of Cdc2/cyclin B
[5] = test system: MCF7; test: Cytotoxicity against human MCF7 cells; format: functional, cell-based
[6] = test system: CCRF-CEM; test: Cytotoxicity against human CCRF-CEM cells; format: functional, cell-based
[7] = test system: MOLT-4; test: Cytotoxicity against human MOLT4 cells; format: functional, cell-based
[8] = Cytotoxicity against human […] cells; format: functional, cell-based
[9] = test system: HL-60(TB); test: Cytotoxicity against human HL-60(TB) cells; format: functional, cell-based

Cyclin-dependent kinase 1/cyclin B1 (Homo sapiens), sequence (P06493 whole entry, looked up): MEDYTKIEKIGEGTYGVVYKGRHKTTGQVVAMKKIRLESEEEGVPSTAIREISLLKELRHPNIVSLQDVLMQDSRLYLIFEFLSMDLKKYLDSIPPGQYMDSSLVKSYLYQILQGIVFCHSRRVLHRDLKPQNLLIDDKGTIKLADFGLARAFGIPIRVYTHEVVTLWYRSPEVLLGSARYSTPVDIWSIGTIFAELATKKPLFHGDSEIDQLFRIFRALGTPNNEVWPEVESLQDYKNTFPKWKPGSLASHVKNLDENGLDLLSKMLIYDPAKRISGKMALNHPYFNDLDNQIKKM
Cyclin-dependent kinase 1/cyclin B1 (Homo sapiens), sequence (P14635 whole entry, looked up): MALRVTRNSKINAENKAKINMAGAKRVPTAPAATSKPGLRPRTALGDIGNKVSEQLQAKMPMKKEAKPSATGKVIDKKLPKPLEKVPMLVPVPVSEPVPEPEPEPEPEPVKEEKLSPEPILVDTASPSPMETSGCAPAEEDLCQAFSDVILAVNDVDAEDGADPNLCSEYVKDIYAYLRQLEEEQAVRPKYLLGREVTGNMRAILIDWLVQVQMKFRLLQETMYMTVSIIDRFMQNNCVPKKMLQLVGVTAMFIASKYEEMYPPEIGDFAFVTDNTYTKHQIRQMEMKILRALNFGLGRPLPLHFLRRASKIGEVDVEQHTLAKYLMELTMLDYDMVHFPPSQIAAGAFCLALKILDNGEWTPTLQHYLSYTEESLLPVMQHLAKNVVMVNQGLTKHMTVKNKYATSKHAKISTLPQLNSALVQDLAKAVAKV

Structure (SMILES)	Activity [1]	IC50 [2]	also measured
C=C1CC[C@@H](C(C)=O)[C@@H](OC(=O)/C=C/C(C)(C)O)/C=C(\C)CCC1=O	inactive	16 µg/mL (≈ 45.9 µM)	Activity [3]: inactive; Activity [4]: inactive
C=C1CC[C@H](O)[C@@]2(C)CC[C@@H]3[C@@H](OC(=O)[C@H]3C)[C@H]12	inactive	14 µg/mL (≈ 55.9 µM)	–
C=C1CC[C@H](O)[C@@]2(C)CC[C@@H](C(C)=O)[C@@H](OC(=O)/C=C/C(C)(C)O)[C@H]12	inactive	10 µg/mL (≈ 28.5 µM)	–
C=C[C@@]1(C)CC[C@@H](C(C)=O)[C@@H](OC(=O)/C=C/C(C)(C)O)[C@@H]1C(=C)C	inactive	–	–
C=C1CC[C@@H]2[C@H](/C=C(\C)CC[C@@H]1O)OC(=O)[C@H]2C	–	18 µg/mL (≈ 71.9 µM)	IC50 [5]: 82.2 µg/mL (≈ 328 µM); IC50 [6]: 31.3 µg/mL (≈ 125 µM); IC50 [7]: 19.6 µg/mL (≈ 78.3 µM); IC50 [8]: 90.4 µg/mL (≈ 361 µM); IC50 [9]: 51.5 µg/mL (≈ 206 µM)
C=C[C@@]1(C)CCC2=C(C)C(=O)O[C@H]2[C@@H]1C(=C)C	–	> 50 µg/mL	–
C=C1CC[C@@H](C(C)=O)[C@@H](OC(=O)/C=C/C(C)(C)O)/C=C(\C)CC[C@@H]1O	–	14 µg/mL (≈ 39.9 µM)	Activity [3]: inactive; Activity [4]: inactive
